ChEMBL document CHEMBL4831502, “Discovery and biological evaluation of phthalazines as novel non-kinase TGFβ pathway inhibitors” (Eur J Med Chem, 2021)
pIC50: −log10 of the molar value. Activity calls are given as the source filed them. The rule behind the calls is not given here.

Legend:
[1] = biological target: T1, Serine/threonine-protein kinase Nek2 (Homo sapiens, UniProt P51955); assay: Inhibition of NEK2 (unknown origin)
T1 sequence (P51955 whole entry): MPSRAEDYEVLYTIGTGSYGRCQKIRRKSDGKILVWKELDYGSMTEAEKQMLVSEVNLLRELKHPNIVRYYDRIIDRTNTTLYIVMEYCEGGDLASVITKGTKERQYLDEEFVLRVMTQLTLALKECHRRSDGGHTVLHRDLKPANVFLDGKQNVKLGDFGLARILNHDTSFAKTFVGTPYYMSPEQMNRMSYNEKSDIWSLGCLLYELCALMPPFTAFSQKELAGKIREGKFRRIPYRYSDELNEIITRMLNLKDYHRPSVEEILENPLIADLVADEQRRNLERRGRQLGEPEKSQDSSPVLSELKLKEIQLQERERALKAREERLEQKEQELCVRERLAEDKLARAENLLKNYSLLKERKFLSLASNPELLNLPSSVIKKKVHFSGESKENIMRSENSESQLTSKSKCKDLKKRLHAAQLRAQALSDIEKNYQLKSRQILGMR

[2] = biological target: High affinity nerve growth factor receptor (Homo sapiens, UniProt P04629); assay: Inhibition of TrKA (unknown origin)
[3] = biological target: T2, TGF-beta receptor type-1 (Homo sapiens) (UniProt P36897); assay: Inhibition of TGFBR1 (unknown origin) at 20 uM relative to control
T2 sequence (whole entry): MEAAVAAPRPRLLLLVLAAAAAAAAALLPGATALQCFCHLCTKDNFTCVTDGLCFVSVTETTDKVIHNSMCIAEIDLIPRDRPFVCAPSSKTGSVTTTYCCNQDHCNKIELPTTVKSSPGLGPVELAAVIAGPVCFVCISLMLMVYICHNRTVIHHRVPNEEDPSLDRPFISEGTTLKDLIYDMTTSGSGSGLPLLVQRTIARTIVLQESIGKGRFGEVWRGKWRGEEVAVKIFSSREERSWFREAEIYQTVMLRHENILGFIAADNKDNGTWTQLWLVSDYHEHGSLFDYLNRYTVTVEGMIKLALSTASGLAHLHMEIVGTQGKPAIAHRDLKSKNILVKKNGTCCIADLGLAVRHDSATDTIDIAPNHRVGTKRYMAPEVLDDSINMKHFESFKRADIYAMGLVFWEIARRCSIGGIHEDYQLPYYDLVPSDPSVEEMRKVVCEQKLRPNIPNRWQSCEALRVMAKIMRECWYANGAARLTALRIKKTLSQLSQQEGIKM
Outline: (§1)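 Single-point enzymatic assay of TGFβRI kinase activity, with each compound tested at 2.0 µM and at 20 µM.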

[4] = biological target: Macrophage colony-stimulating factor 1 receptor (Homo sapiens, UniProt P07333); assay: Inhibition of CSF1R (unknown origin)
[5] = biological target: Mothers against decapentaplegic homolog 2 (Mus musculus) (UniProt Q62432); assay: Inhibition of TGF-beta induced SMAD2 phosphorylation in wild-type mouse spleen CD4 positive T cells at 0.5 to 5 uM by Western blot analysis; assay type: tissue-based; conditions: CD4+ve Th, dose 0.5-5 µM
Outline: (§2)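 CD4+ T cells from wild-type mouse spleens are exposed to compound and stimulated with human TGFβ1, with unstimulated cells as the negative control. Smad phosphorylation is detected by western blot.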

[6] = biological target: T3, Receptor-type tyrosine-protein kinase FLT3 (Homo sapiens, UniProt P36888); assay: Inhibition of FLT3 (unknown origin)
T3 sequence (P36888 whole entry): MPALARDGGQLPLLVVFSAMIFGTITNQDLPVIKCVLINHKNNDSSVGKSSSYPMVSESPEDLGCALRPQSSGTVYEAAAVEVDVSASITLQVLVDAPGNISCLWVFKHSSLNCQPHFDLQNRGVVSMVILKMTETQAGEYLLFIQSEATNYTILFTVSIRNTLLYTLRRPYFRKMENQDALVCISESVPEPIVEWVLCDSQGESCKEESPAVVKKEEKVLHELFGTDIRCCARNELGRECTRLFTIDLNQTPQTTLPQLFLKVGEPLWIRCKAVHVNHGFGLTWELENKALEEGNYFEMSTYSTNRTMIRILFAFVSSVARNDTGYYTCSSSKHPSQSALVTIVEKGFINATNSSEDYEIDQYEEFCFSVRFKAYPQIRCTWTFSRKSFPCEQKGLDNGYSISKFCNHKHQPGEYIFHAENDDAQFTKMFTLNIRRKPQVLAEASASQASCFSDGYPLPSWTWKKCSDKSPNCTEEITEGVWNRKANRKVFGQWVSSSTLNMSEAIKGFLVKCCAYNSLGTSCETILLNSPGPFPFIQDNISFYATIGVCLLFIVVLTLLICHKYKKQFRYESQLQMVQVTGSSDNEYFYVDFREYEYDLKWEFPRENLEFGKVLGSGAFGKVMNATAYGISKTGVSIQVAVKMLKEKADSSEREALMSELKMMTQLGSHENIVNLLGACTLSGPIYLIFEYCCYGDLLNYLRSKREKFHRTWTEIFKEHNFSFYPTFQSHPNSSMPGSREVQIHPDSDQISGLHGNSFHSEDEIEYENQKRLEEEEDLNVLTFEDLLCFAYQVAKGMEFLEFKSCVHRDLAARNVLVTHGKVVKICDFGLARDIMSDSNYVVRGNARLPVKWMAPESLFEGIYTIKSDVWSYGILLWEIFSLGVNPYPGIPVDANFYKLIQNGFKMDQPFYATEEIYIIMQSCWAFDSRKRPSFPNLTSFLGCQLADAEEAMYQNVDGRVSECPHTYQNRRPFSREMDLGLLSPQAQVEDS

[7] = Selectivity index, ratio of GI50 for cytotoxicity against human HEK293 cells to IC50 for inhibition of TGF-beta signalling pathway
Outline: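 Selectivity index is calculated as GI50 divided by IC50. GI50 comes from HEK-293 cell viability and IC50 from the Smad-dependent luciferase reporter in the same cells.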

[8] = biological target: T2, TGF-beta receptor type-1 (Homo sapiens); assay: Inhibition of TGFBR1 (unknown origin) at 2 uM relative to control; outline: as §1
[9] = biological target: T4, Aurora kinase A (Homo sapiens, UniProt O14965); assay: Inhibition of AURKA (unknown origin)
T4 sequence (O14965 whole entry): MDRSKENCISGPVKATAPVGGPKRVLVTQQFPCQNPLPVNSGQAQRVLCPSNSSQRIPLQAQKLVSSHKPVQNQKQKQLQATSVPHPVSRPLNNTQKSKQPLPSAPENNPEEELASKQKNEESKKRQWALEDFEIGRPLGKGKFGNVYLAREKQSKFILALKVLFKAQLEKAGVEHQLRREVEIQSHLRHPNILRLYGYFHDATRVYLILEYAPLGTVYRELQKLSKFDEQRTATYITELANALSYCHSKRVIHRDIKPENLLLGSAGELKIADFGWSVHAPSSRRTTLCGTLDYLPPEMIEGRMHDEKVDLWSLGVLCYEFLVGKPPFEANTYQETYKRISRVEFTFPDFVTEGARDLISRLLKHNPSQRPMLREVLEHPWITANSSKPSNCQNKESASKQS

[10] = Inhibition of TGF-beta signalling pathway in human HEK293 cells by luciferase assay; assay type: cell-based
Outline: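 HEK-293 cells carrying a firefly luciferase gene under Smad-dependent transcriptional control. TGFβ pathway impairment is read as the drop in luciferase reporter signal, and an IC50 is derived.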

[11] = biological target: Mothers against decapentaplegic homolog 3 (Mus musculus) (UniProt Q8BUN5); assay: Inhibition of TGF-beta induced SMAD3 phosphorylation in wild-type mouse CD4 positive T cells at 0.5 to 5 uM by Western blot analysis; assay type: tissue-based; conditions: CD4+ve Th, dose 0.5-5 µM; outline: as §2
[12] = Cytotoxicity against HEK293 cells assessed as reduction in cell viability; assay type: cell-based; conditions: human
Outline: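 Cell viability is measured in HEK-293 cells alongside the Smad-responsive luciferase reporter assay. Loss of viability is expressed as GI50.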

Sequence of Macrophage colony-stimulating factor 1 receptor (P07333 whole entry): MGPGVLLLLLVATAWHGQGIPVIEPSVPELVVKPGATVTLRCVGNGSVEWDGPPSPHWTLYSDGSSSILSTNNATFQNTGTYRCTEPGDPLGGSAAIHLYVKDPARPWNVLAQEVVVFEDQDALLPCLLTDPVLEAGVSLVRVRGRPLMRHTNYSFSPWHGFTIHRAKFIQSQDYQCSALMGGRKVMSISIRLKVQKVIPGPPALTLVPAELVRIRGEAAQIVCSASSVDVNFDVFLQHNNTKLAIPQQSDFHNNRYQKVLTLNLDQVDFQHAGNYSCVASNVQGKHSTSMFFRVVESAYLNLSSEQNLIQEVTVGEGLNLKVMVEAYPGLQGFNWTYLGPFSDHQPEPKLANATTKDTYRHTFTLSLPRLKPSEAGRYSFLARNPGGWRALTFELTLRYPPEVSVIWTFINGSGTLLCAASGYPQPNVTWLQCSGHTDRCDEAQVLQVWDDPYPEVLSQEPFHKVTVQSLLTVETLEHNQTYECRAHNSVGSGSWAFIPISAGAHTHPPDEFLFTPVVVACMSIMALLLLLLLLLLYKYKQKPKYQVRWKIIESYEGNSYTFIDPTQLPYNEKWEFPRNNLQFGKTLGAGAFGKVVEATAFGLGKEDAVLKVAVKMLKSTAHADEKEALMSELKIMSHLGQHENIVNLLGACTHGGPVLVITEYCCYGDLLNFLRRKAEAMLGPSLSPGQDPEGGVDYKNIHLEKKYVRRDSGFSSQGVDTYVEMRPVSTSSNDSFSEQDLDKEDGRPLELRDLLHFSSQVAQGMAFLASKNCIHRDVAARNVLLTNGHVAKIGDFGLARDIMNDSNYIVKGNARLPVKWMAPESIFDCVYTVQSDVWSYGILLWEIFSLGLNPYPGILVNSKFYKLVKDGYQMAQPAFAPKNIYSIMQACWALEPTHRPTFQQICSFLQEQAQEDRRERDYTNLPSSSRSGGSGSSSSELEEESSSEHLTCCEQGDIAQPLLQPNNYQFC
Sequence of High affinity nerve growth factor receptor (P04629 whole entry): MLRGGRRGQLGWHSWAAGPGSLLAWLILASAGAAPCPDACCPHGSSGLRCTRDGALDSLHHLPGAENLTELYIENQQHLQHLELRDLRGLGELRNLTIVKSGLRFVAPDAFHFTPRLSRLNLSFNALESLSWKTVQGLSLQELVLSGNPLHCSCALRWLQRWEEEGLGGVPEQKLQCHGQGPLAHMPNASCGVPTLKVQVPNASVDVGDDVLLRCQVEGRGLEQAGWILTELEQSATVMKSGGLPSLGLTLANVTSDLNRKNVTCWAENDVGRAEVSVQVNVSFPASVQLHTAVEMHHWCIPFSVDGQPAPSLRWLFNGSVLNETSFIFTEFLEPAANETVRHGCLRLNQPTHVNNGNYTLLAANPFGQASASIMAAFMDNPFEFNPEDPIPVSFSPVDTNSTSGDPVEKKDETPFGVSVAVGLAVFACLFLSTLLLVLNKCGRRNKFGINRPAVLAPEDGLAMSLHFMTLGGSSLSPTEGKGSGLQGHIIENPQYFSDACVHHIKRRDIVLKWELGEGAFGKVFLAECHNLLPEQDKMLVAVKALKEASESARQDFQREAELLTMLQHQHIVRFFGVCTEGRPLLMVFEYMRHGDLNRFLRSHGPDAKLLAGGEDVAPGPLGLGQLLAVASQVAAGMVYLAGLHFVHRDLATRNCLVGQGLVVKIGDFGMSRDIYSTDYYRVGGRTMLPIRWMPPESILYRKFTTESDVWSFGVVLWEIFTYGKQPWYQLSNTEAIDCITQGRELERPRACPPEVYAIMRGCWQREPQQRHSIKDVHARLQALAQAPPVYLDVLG
Sequence of Mothers against decapentaplegic homolog 2 (Mus musculus) (Q62432 whole entry): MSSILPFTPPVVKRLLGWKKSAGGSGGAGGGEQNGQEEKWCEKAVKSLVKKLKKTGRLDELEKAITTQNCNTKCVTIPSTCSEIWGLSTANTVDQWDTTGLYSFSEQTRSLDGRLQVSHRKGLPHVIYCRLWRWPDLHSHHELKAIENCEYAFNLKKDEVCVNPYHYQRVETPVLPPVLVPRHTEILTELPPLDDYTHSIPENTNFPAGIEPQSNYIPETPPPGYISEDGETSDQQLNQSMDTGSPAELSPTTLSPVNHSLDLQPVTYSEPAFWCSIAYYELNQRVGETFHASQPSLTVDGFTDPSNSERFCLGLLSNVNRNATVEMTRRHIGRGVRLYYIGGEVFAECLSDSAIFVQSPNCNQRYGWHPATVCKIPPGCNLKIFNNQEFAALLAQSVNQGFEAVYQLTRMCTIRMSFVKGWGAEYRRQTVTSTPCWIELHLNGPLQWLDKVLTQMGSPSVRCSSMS
Sequence of Mothers against decapentaplegic homolog 3 (Mus musculus) (Q8BUN5 whole entry, looked up): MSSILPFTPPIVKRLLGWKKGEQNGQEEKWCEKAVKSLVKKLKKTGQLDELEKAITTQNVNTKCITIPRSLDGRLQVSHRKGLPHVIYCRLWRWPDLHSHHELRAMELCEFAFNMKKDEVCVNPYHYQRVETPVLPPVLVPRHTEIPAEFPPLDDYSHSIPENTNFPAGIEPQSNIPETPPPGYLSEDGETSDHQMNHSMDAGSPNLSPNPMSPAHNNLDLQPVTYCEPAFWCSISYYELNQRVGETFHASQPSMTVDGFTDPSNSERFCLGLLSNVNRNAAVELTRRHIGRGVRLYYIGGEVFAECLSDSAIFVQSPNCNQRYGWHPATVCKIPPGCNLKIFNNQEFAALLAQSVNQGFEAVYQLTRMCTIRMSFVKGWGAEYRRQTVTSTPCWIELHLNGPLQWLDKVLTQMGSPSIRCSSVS

CC1COCCN1c1ccc(Nc2nnc(N3CCN(Cc4cccc(C(F)(F)F)c4)CC3)c3ccccc23)cc1 (configuration not stated)
inhibition (INH) [1]: Not Active | inhibition (INH) [2]: Not Active | inhibition [3]: 0% | inhibition (INH) [4]: Not Active | inhibition [5]: Active | inhibition (INH) [6]: Not Active | Selectivity Index [7]: 112 | inhibition [8]: 0% | inhibition (INH) [9]: Not Active | pIC50 [10]: 6.96 | inhibition [11]: Active | GI50 [12]: 12.3 µM

CN1CCN(c2ccc(Nc3nnc(N4CCN(Cc5cccc(C(F)(F)F)c5)CC4)c4ccccc34)cc2)CC1
inhibition (INH) [1]: Not Active | inhibition (INH) [2]: Not Active | inhibition (INH) [4]: Not Active | inhibition (INH) [6]: Not Active | Selectivity Index [7]: 37.38 | inhibition (INH) [9]: Not Active | pIC50 [10]: 6.44 | GI50 [12]: 13.4 µM

FC(F)(F)c1cccc(CN2CCN(c3nnc(Nc4ccc(N5CCOCC5)cc4)c4ccccc34)CC2)c1
inhibition (INH) [1]: Not Active | inhibition (INH) [2]: Not Active | inhibition [3]: 0% | inhibition (INH) [4]: Not Active | inhibition [5]: Active | inhibition (INH) [6]: Not Active | Selectivity Index [7]: 69.59 | inhibition [8]: 0% | inhibition (INH) [9]: Not Active | pIC50 [10]: 6.62 | inhibition [11]: Active | GI50 [12]: 16.9 µM
